Assay results published in ChEMBL document CHEMBL4145615, “Indolyl Azaspiroketal Mannich Bases Are Potent Antimycobacterial Agents with Selective Membrane Permeabilizing Effects and in Vivo Activity” (J Med Chem, 2018).
Values after ≈ are worked out from the molar mass of the structure shown.

Assays:
[1] = Hemolytic activity against human RBC after 1 hr; format: ADME, cell-based, Erythrocyte; conditions: red blood cells (erythrocytes)
In short: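 Human red blood cells were exposed to the test compound at a range of concentrations in phosphate-buffered saline for 1 h at 37°C. Hemolysis was referenced to 2% Triton X-100, taken as 100% hemolysis. The value reported is the concentration that lyses 50% of RBCs.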

[2] = system: Mycobacterium tuberculosis; assay: Antimycobacterial activity against Mycobacterium tuberculosis H37Rv ATCC 27294 after 7 days by broth dilution method; format: functional; conditions: H37Rv ATCC 27294, 168 h
[3] = Drug uptake in lung of Mycobacterium tuberculosis H37Rv infected BALB/c mouse at 100 mg/kg administered 6 days per week for 4 weeks via oral gavage; format: ADME, organism-based; conditions: in vivo, read-out: Drug uptake
[4] = Drug uptake in lungs of CD1 mouse at 25 mg/kg, po administered as single dose measured at 5 hrs post dose by LC/MS-MS analysis; format: ADME, organism-based; conditions: lung, read-out: Drug uptake
In short: (§1)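 Uninfected CD-1 mice (n=2 per compound), single oral dose 25 mg/kg as a solution in 5% DMA/65% PEG300/30% D5W. Blood taken at 30 min, 1, 3, 5 h and plasma separated by centrifugation. Lungs taken at 5 h and homogenized in ~5 volumes PBS. Levels measured by LC/MS-MS after acetonitrile/methanol protein precipitation with verapamil internal standard. AUC and Cmax calculated from mean concentrations.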

Mus musculus [5] = assay: Toxicity in CD1 mouse at 25 mg/kg, po administered as single dose by LC/MS-MS analysis; format: organism-based; conditions: in vivo
In short: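 Uninfected CD-1 mice (n=2 per compound) received a single oral 25 mg/kg dose as a solution in 5% DMA/65% PEG300/30% D5W. Tail-bleed blood was taken at 30 min, 1, 3 and 5 h and spun to plasma. Lungs were taken at 5 h and homogenized in about 5 volumes of PBS. Samples were acetonitrile/methanol-precipitated with verapamil internal standard and quantified by LC-MS/MS against standard curves in drug-free CD1 plasma.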

[6] = Cmax in CD1 mouse at 25 mg/kg, po administered as single dose by LC/MS-MS analysis; format: ADME, organism-based; set-up: dose 25 mg/kg, route oral; conditions: in vivo; in short: as §1
[7] = Plasma concentration in CD1 mouse at 25 mg/kg, po administered as single dose measured at 5 hrs post dose by LC/MS-MS analysis; format: ADME, organism-based; in short: as §1
[8] = Ratio of drug level in CD1 mouse lung to plasma at 25 mg/kg, po administered as single dose measured at 5 hrs post dose by LC/MS-MS analysis; format: ADME, organism-based
In short: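 Blood taken at 30 min, 1, 3, 5 h and plasma separated by centrifugation. Lungs taken at 5 h and homogenized in ~5 volumes PBS. Levels measured by LC/MS-MS after acetonitrile/methanol protein precipitation with verapamil internal standard. AUC and Cmax calculated from mean concentrations.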

[9] = Half life in rat liver microsomes at 1 uM preincubated for 5 mins followed by NADPH addition measure up to 45 mins by LC-MS analysis; format: ADME, microsome; conditions: 0.75 h
In short: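 Male rat liver microsomes, incubated 45 min at 37°C. Half-life reported as mean ± SD.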

Mus musculus [10] = assay: Acute toxicity in BALB/c mouse at 100 mg/kg administered via oral gavage for 3 days measured over 7 days; format: organism-based; conditions: in vivo, 168 h
In short: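 BALB/c mice, 3 per group, oral gavage at 100 mg/kg in 200 μL of equal volumes PEG400 and 5% glucose. Dosed on three consecutive days, then monitored 7 days. Euthanized by CO2 and examined for gross pathological changes.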

Mus musculus [11] = assay: AUC in CD1 mouse at 25 mg/kg, po administered as single dose by LC/MS-MS analysis; format: ADME, organism-based; conditions: in vivo; in short: as §1

CCCCCCCCn1cc(CN2CCC3(CC2)OCCO3)c2ccc(OC)cc21
HC50 at 1 h [1]: 75 µM
MIC50 [2]: 1.2 µM (≈ 0.498 µg/mL)
MIC90 [2]: 2.3 µM (≈ 0.954 µg/mL)
concentration [3]: 1000 nM
concentration at 5 h [4]: 468 ng/g
Activity (Mus musculus [5]): Non-Toxic
Cmax [6]: 42 ng/mL
concentration at 5 h [7]: 33 ng/mL
Kp at 5 h [8]: 14.2
t1/2 [9]: 17.4 min
Activity (Mus musculus [10]): Non-Toxic
AUC (Mus musculus [11]): 173 ng·h/mL
